The record followed here is ChEMBL document CHEMBL1157363, “Inhibition of isolated Mycobacterium tuberculosis fatty acid synthase I by pyrazinamide analogs” (Antimicrob Agents Chemother, 2007).

Structures are written as SMILES. Active and inactive are the calls of the source. The calls are words filed in the database; no cut-off is given here.

For orientation: inhibition means how much of the control response was suppressed. For orientation: IC50 means the concentration needed to halve the response being measured. Usually Ki stands for a dissociation constant, usually derived from enzyme kinetics or from competition with a known ligand.

For assay [1], the system named is Mycobacterium tuberculosis. Description: Inhibition of Mycobacterium tuberculosis fatty acid synthase 1 expressed in Mycobacterium smegmatis mc2 2700 assessed as NADPH oxidation upto 100 mM by spectrophotometry. A digest of the protocol: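 NADPH oxidation by purified Mtb FASI (1–3 μg/ml), 50 μM acetyl-CoA, 40 μM malonyl-CoA, 100 μM NADPH, 5 mM DTT, 400 mM potassium phosphate pH 7.4, 37°C, A340 decrease over 10 min; inhibitor added from DMSO at up to 100 mM, percent inhibition read.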

Assay [2] in a line: Inhibition of Mycobacterium tuberculosis fatty acid synthase 1 expressed in Mycobacterium smegmatis mc2 2700 assessed as NADPH oxidation at 100 uM of NADPH by spectrophotometry. A digest of the protocol: (§1)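 Purified Mtb FASI (from M. smegmatis Δfas1 attB::Mtb fas1, ammonium sulfate, DE52, gel filtration), 1–3 μg in 1 ml: 50 μM acetyl-CoA, 40 μM malonyl-CoA, 100 μM NADPH, 5 mM DTT, 400 mM potassium phosphate pH 7.4; inhibitor in DMSO (≤0.05 ml/ml). Linear A340 decrease over 10 min at 37°C; IC50 from Dixon plot x-intercept at 100 μM NADPH.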

Assay [3] relates to Mycobacterium tuberculosis. Description: Inhibition of Mycobacterium tuberculosis fatty acid synthase 1 expressed in Mycobacterium smegmatis mc2 2700 assessed as NADPH oxidation by spectrophotometry. A digest of the protocol:
as §1

Assay [4] concerns Mycobacterium tuberculosis. In words: Inhibition of Mycobacterium tuberculosis fatty acid synthase 1 expressed in Mycobacterium smegmatis mc2 2700 assessed as [2-14C]]malonyl-CoA incorporation into fatty acid at 3000 uM.
Assay [5] concerns Mycobacterium tuberculosis. Description: Inhibition of Mycobacterium tuberculosis fatty acid synthase 1 expressed in Mycobacterium smegmatis mc2 2700 assessed as [2-14C]]malonyl-CoA incorporation into fatty acid at 6000 uM.
Assay [6] can be described thus: Inhibition of Mycobacterium tuberculosis fatty acid synthase 1 expressed in Mycobacterium smegmatis mc2 2700 assessed as NADPH oxidation using variable concentration of NADPH by spectrophotometry.

For the compound `NC(=O)c1ccccc1`, the inhibition in assay [1] is 15%.

Regarding `CC(C)(C)OC(=O)c1cnc(F)cn1`, in assay [2], the IC50 worked out at 4.3 µM.

In the case of `O=C(O)c1cnccn1`, the Activity entry in assay [3] is “Dose-dependent effect”. Further, the results for the inhibition in assay [4] and in assay [5] were 6% and 37%, respectively.

Consider `NC(=O)c1cnccn1` [PYRAZINAMIDE], for which, in assay [3], the Activity result is “Dose-dependent effect”. For the same compound, the inhibition in assay [4] turned out to be 6%; in assay [5] it was 37%. In addition, the 50% inhibitory concentration (IC50) in assay [2] and in assay [6] was 8930 µM in each case. Besides, in assay [6], the Ki amounted to 2570 µM.

As to `CCCOC(=O)c1cnc(F)cn1`, the IC50 in assay [2] is 1.5 µM. The inhibition in assay [5] stood at 66%.

For the compound `NC(=O)c1cnc(Cl)cn1`, in assay [3], the Activity entry was “Dose-dependent effect”. In assay [4], the inhibition came to 39%. In addition, the concentration for half-maximal inhibition (IC50) in assay [2] worked out at 15.1 µM. In assay [6], the IC50 was 151 µM and the inhibitory constant (Ki) is 55 µM.

With `CCCNC(=O)c1cnc(Cl)cn1`, the inhibition in assay [4] was found to be 6%; in assay [5], 37%. In assay [2], the IC50 worked out at 8.1 µM.

`C/C=C/C/C=C/CCC(=O)[C@H]1O[C@H]1C(N)=O`: in assay [4], the outcome was inactive. The inhibition in assay [5] was found to be 62%.

Take `CC(C)(C)OC(=O)c1cnc(Cl)cn1`: the IC50 in assay [2] was 15.1 µM.

As for `CC[C@@H](CO)NCCN[C@@H](CC)CO`, in assay [5], the result was inactive.

On to `CCCOC(=O)c1cnc(Cl)cn1`, for which the IC50 in assay [2] came out at 5.9 µM. In addition, the inhibition in assay [5] was determined as 66%.

As for `CC(C)(C)NC(=O)c1cnc(Cl)cn1`, the IC50 in assay [2] was determined as 8.7 µM.

As for `CCCOC(=O)c1cnccn1`, the inhibition was determined as 6% in assay [4] and 37% in assay [5]. In assay [2], the IC50 stood at 1720 µM.

Take `CC(C)(C)OC(=O)c1cnccn1`: the IC50 in assay [2] stood at 1360 µM.
